Rows were chosen to be rich in hits. Some 2.9% of all compounds tested hit in one or more screens of this group.
DENV2 CPE = inhibitors of DENV2 cytopathic effect; DENV2-infected cells, cytopathic effect rescue, plate reader; CPE inhibition, % at 9.99 µM; hit rate 1.7% among 350,000; AID 651640; in the data active = CPE inhibition above about 20%, passing the limit was not always enough; inconclusive = no clear call, values can overlap the other calls; tested in BHK-21 cells;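 note: 0% = median of neutral control wells and 100% = median of positive control wells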
E-sel inducer = induces E-selectin expression in human endothelial cells; P16581; HUVEC E-selectin immunofluorescence imaging; normalized: neutral wells 0, TNF-alpha wells 100; activation, % at 7.58 µM; hit rate 0.37% among 260,000;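 active = mean E-selectin-positive cell signal at least 10% of the positive control, reached in at least 60% of replicates, without over 20% cell loss; inconclusive = no rule given, readout overlaps actives, possibly toxicity-flagged; inactive = the rest, including those meeting only one limit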
Target sequence (P16581 whole entry, looked up): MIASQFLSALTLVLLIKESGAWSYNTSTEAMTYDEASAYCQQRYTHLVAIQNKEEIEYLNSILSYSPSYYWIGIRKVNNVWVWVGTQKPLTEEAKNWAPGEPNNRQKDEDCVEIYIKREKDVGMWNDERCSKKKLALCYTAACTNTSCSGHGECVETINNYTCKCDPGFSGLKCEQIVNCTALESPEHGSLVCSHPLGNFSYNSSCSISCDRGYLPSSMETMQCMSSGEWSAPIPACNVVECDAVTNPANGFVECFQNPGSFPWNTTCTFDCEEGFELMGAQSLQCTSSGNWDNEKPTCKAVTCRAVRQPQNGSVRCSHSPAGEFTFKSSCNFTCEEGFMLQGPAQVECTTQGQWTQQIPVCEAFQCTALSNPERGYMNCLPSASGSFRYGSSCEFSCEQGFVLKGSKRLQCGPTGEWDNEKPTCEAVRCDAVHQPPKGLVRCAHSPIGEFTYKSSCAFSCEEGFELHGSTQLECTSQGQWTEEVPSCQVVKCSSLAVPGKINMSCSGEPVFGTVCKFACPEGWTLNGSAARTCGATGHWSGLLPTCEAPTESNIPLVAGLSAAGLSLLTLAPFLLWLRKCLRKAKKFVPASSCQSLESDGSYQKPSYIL
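Read-out: % PE-positive cells | Test system: HUVEC | Doses: One compound dose added by pin transfer | Buffer or medium: EGM-2 over gelatin coat | Signal: Immunofluorescence imaging | Benchmarks: TNF-alpha, DMSO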
SIRT5 inh = blocks human SIRT5 desuccinylation of peptide | Purified SirT5, succinyl-peptide AMC, trypsin-coupled fluorescence | AID 652115 | hit rate 1.1% among 330,000 | inhibition, % at 15 µM; in the data active = inhibition above about 15%; inconclusive = no clear call, values can overlap the other calls
Starred values were filed as active, the others as inactive; u = inconclusive; x = no result shown.

SMILES	DENV2 CPE	E-sel inducer	SIRT5 inh
Cc1cc(C)n(CC(=O)NNC(=O)COc2ccc(Cl)cc2Cl)n1	0	0	15*
O=C1NC(=S)SC1=Cc1ccc(F)cc1	1	0	5
CCCCOc1ccc(CSC2=NCCN2)cc1[N+](=O)[O-]	8	x	x
C[C@@H](NC(=O)C[C@@H]1C=C[C@H](NC(=O)C2CCC2)[C@@H](CO)O1)c1ccccc1	24*	0	-5
C[C@@H]1CN([C@H](C)CO)C(=O)c2cc(NC(=O)Nc3ccc(C(F)(F)F)cc3)ccc2O[C@H]1CN(C)C(=O)Nc1ccc2c(c1)OCO2	12	0	5
CCN(CC)Cc1c(C(=O)N/N=C/c2ccncc2)nnn1-c1nonc1N	5	0	-4
C[C@@H]1CN([C@H](C)CO)C(=O)c2ccccc2-c2ccccc2CO[C@@H]1CN(C)Cc1ccccc1	-16	0	4
COc1ccc(NC(=O)Nc2ccc3c(c2)C(=O)N([C@@H](C)CO)C[C@@H](C)[C@@H](CN(C)Cc2ccc4c(c2)OCO4)OCCCC[C@H](C)O3)cc1	-7	0	1
CCN(c1ccccc1)S(=O)(=O)c1ccc(C(=O)N2CCOCC2)cc1	-2	-1	-1
CC(C)(C)OC(=O)CC(S(=O)(=O)c1ccccc1)S(=O)(=O)c1ccccc1	5	1	x
COc1ccc(S(=O)(=O)N(C)C[C@H]2Oc3ccc(NC(=O)CCCN(C)C)cc3C(=O)N([C@@H](C)CO)C[C@H]2C)cc1	33*	97*	-1
CO[C@@H]1CN(C)C(=O)c2ccc(NC(=O)C3CCCC3)cc2OC[C@H](C)N(C)C[C@@H]1C	-3	0	-1
CCC(=O)N(C)C[C@H]1Oc2ncc(Br)cc2C(=O)N([C@@H](C)CO)C[C@@H]1C	7	73*	2
O=S(=O)(c1ccccc1)N1CCCCN2[C@@H](CO)[C@H](c3ccc(-c4cncnc4)cc3)[C@@H]2C1	-5	0	5
O=C(COC(=O)CNC(=O)c1ccc(Cl)cc1)Nc1ncc(C(F)(F)F)cc1Cl	76*	x	-3
CC1(C)CC(=O)C2=C(C1)Nc1ccccc1NC2	14	x	-3
C/C=C/c1ccc([C@@H]2[C@@H](CO)N3C(=O)CN(C(=O)c4cnccn4)C[C@@H]23)cc1	59*	0	6
COc1ccc(CN(C)C[C@@H]2Oc3c(NC(=O)Nc4ccc(C(F)(F)F)cc4)cccc3C(=O)N([C@H](C)CO)C[C@H]2C)cc1	4	0	0
C[C@@H]1CN([C@H](C)CO)C(=O)c2cccc(NC(=O)Nc3ccc(F)cc3)c2O[C@H]1CN(C)Cc1ccc(C(=O)Nc2ccccc2N)cc1	0	-1	x
CN(C)c1ccc(S(=O)(=O)NCC(=O)N2CCN(S(=O)(=O)c3cccc(F)c3)CC2)cc1[N+](=O)[O-]	17	0	-1
C[C@@H]1CN([C@@H](C)CO)S(=O)(=O)c2ccc(C#CC3CC3)cc2O[C@@H]1CN(C)Cc1ccccc1F	17	0	x
COc1ccc(CCNC(=O)C(=O)NCC2OCCN2S(=O)(=O)c2ccc(Cl)cc2)cc1OC (stereo not drawn)	-5	0	-2
CC(C)[C@H]1COCCS(=O)(=O)N1Cc1ccc(Cl)cc1	0	x	-3
C[C@@H]1CN([C@H](C)CO)C(=O)Cc2cc(NC(=O)C3CC3)ccc2O[C@H]1CN(C)S(=O)(=O)c1ccccc1	u	x	2
CC(C)c1cc(C(=O)NNC(=S)NC2CCCCC2)cs1	18	-1	0
SMILES	DENV2 CPE	E-sel inducer	SIRT5 inh
O=S(=O)(CCc1ccncc1)c1ccc(Cl)cc1	-8	0	27*
O=C(Cc1ccccc1)N1CC(=O)N2[C@@H](CO)[C@H](c3ccc(C#Cc4ccccc4)cc3)[C@@H]2C1	24*	0	1
CO[C@@H]1CN(C)C(=O)c2cc(NC(=O)Nc3cccc(F)c3)ccc2OC[C@@H](C)N(C)C[C@H]1C	5	0	0
CN(C(=O)COC(=O)c1ccc2c(c1)OCO2)C1CCCCC1	-3	0	1
CC(C)(C)NC(=O)C(c1ccc(-c2ccccc2)cc1)n1c(=O)c(-c2ccccc2)nc2ccccc21 (stereo not drawn)	-11	0	-5
COc1ccc(S(=O)(=O)N(C)C[C@H]2Oc3ccc(NS(=O)(=O)c4c(C)noc4C)cc3C(=O)N([C@H](C)CO)C[C@@H]2C)cc1	-14	1	1
Cc1ccccc1-c1nc(CN2CCCC2c2ccc(F)cc2)c(C)o1 (stereo not drawn)	-5	4	-5
O=S(=O)(c1ccccc1)N1C[C@H]2[C@@H](c3ccccc31)[C@@H](CO)N2Cc1ccccc1	27*	0	0
CN(CCC1CCCCO1)C(=O)CCc1nnc(CCc2ccccc2)o1 (stereo not drawn)	61*	0	0
O=C1/C(=C/C=C/c2ccco2)SC(=S)N1NS(=O)(=O)c1ccccc1	4	x	43*
Cc1ccc(-c2nnn(CC(=O)N(Cc3ccco3)C(C(=O)NC(C)(C)C)c3ccc(C)o3)n2)o1 (stereo not drawn)	x	x	18*
O=C1CCCc2oc3ccc(NS(=O)(=O)c4cccc5cccnc45)cc3c21	-2	x	-1
CCN(CC(=O)Nc1ccc(OC)cc1)C(=O)CSCc1c(C)noc1C	74*	x	1
C/C=C/c1ccc([C@H]2[C@@H](CO)N3CCCCN(C)C[C@H]23)cc1	54*	0	-4
O=C1c2ccccc2C(=O)c2cc(N3CCCCC3)ccc21	4	1	0
Cc1ccc(S(=O)(=O)N[C@H]2CC[C@@H](CCNC(=O)C3CCCC3)O[C@H]2CO)cc1	6	0	4
CCC(=O)N(C)C[C@@H]1Oc2ncc(-c3ccc(F)cc3)cc2C(=O)N([C@H](C)CO)C[C@H]1C	2	0	1
C[C@@H]1CN([C@@H](C)CO)C(=O)Cc2cc(NC(=O)CCC(F)(F)F)ccc2O[C@@H]1CN(C)CC1CC1	42*	0	0
COc1ccc(CN2C[C@H](O)COC[C@@H]3O[C@H](CC(=O)N4CCc5ccccc5C4)CC[C@H]32)cc1	-8	0	15*
C=CCNC(=S)N/N=C/c1ccc(-c2ccc(OC)cc2)o1	1	3	-1
O=C(Nc1nc(-c2ccccc2)cs1)c1ccccc1F	-4	1	-1
O=C(Cn1cc(COC(=O)c2c3ccccc3cc3ccccc23)nn1)c1ccc(O)cc1	-2	1	x
Cc1ccsc1/C=C(\C#N)C(=O)Nc1c(C)n(C)n(-c2ccccc2)c1=O	-4	x	x
COc1cccc(C(=O)N[C@H](C(=O)N2CCC[C@H]2C(=O)NCCc2ccccc2Cl)C2CCCCC2)c1	29*	0	2
CCOC(=O)c1ccc(NC(=S)NCc2ccco2)cc1	u	x	1
SMILES	DENV2 CPE	E-sel inducer	SIRT5 inh
N#Cc1c(-c2ccccc2)nc(SCC(=O)NC2CCCCC2)[nH]c1=O	8	x	0
C[C@H](CO)N1C[C@H](C)[C@@H](CN(C)Cc2cccc(F)c2)Oc2cc(C#Cc3ccccn3)ccc2S1(=O)=O	18	0	-1
COC(=O)C[C@H]1CC[C@H]2[C@H](COc3ccc(NC(=O)c4ccc(OC)cc4)cc3C(=O)N2C)O1	1	0	6
CCOC(=O)c1cc(S(=O)(=O)N2CCc3ccccc32)cn1C	39*	x	-2
COc1cccc(/C=C/C(=O)OCC(=O)Nc2ccc(Cl)c(S(=O)(=O)N(C)C)c2)c1	x	x	-8
COc1ccc(CN(C)C[C@@H]2Oc3c(NC(=O)CCCCCC(=O)Nc4ccccc4N)cccc3C(=O)N([C@H](C)CO)C[C@H]2C)cc1	-3	0	0
COc1ccc(-c2[nH]ncc2CN(CCO)CC23CC4CC(CC(C4)C2)C3)c(OC)c1	15	2	24*
